From ChEMBL document CHEMBL1140840, “New insight for fluoroquinophenoxazine derivatives as possibly new potent topoisomerase I inhibitor” (Bioorg Med Chem Lett, 2008)

Tests used:
DU-145 = assay: Cytotoxicity against human DU145 cells; type: functional, cell-based
Method in brief: (§1)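 Cells seeded at 2–4 × 10⁴ per well, grown overnight in medium with 10% FBS at 37 °C under 5% CO₂. On day 2 the medium was replaced with medium holding graded compound concentrations. Absorbance was read at 450 nm. IC50 came from a four-parameter logistic fit. Mean ± SD of three experiments, each in triplicate.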

HCT-116 = assay: Cytotoxicity against human HCT116 cells; type: functional, cell-based; method in brief: as §1
HeLa = assay: Cytotoxicity against human HeLa cells; type: functional, cell-based; method in brief: as §1
MDA-MB-231 = assay: Cytotoxicity against human MDA-MB-231 cells; type: functional, cell-based; method in brief: as §1
HL-60 = assay: Cytotoxicity against human HL60 cells; type: functional, cell-based; method in brief: as §1
Bos taurus [1] = species: Bos taurus; assay: Inhibition of calf thymus topoisomerase 1 assessed as relaxation of supercoiled DNA pBR322 at 2 uM relative to camptothecin
Bos taurus [2] = species: Bos taurus; assay: Inhibition of calf thymus topoisomerase 1 assessed as relaxation of supercoiled DNA pBR322 at 20 uM relative to camptothecin
[3] = molecular target: DNA topoisomerase 2-alpha (Homo sapiens) (UniProt P11388); assay: Inhibition of human topoisomerase 2alpha assessed as relaxation of supercoiled DNA pBR322 at 2 uM relative to etoposide
Method in brief: (§2)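 Human topo IIα (2 units) with 200 ng supercoiled pBR322 in 10 mM Tris-HCl pH 7.9, 50 mM NaCl, 5 mM MgCl2, 1 mM EDTA, 1 mM ATP, 15 µg/mL BSA, 30 min at 30 °C. Compounds at 2 or 10 µM, from 20 mM DMSO stocks. Stopped with EDTA. Products on 1% agarose, stained with ethidium bromide. Supercoiled DNA quantified under UV.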

[4] = molecular target: DNA topoisomerase 2-alpha (Homo sapiens) (UniProt P11388); assay: Inhibition of human topoisomerase 2alpha assessed as relaxation of supercoiled DNA pBR322 at 10 uM relative to etoposide; method in brief: as §2

DNA topoisomerase 2-alpha (Homo sapiens), sequence (P11388 whole entry): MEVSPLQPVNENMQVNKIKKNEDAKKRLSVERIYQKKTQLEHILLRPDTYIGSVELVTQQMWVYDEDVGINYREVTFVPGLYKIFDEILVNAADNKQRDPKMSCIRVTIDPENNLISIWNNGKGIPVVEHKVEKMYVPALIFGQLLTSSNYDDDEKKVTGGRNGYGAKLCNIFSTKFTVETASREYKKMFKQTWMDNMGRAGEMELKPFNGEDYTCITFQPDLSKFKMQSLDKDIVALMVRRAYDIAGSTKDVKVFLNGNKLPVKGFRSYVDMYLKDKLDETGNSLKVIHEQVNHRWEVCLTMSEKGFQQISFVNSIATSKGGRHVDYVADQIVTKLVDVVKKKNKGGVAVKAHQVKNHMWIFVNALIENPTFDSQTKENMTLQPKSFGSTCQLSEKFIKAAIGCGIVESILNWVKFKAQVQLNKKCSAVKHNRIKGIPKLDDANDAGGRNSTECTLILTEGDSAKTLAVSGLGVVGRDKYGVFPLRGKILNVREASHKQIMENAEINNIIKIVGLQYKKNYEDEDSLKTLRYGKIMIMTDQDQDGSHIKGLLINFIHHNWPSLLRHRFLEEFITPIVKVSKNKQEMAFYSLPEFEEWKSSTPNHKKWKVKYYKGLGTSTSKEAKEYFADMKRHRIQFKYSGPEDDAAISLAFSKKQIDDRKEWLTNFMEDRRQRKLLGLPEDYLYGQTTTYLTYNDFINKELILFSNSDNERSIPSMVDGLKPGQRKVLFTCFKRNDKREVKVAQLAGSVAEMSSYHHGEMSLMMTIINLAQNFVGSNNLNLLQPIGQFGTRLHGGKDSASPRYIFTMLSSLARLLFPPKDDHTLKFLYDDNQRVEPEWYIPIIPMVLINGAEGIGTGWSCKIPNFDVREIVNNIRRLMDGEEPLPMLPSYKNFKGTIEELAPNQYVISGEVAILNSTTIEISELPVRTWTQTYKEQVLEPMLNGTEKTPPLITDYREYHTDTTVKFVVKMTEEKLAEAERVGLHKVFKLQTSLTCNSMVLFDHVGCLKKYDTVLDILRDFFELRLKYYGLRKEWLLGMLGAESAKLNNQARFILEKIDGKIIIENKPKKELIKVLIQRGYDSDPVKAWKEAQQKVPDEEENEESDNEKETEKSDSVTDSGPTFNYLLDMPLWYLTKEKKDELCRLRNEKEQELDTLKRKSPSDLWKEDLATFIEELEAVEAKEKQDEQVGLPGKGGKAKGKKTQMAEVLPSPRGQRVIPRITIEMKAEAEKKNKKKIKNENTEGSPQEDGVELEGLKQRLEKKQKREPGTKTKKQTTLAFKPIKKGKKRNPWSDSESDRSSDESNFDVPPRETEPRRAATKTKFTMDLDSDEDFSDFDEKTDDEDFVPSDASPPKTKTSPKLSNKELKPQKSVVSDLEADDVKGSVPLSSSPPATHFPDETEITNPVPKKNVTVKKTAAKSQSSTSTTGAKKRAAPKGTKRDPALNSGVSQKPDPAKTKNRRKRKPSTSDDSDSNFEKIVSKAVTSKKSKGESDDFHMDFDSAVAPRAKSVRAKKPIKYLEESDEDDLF

Compound	IC50 (DU-145)	IC50 (HCT-116)	IC50 (HeLa)	IC50 (MDA-MB-231)	IC50 (HL-60)	inhibition (Bos taurus [1])	inhibition (Bos taurus [2])	inhibition [3]	inhibition [4]
CC[C@@]1(O)C(=O)OCc2c1cc1n(c2=O)Cc2cc3ccccc3nc2-1 [CAMPTOTHECIN]	3.2 µM	1 µM	1.08 µM	4.16 µM	0.013 µM	63.3%	84.1%	–	–
N[C@H]1CCN(c2c(F)cc3c(=O)c(C(=O)O)cn4c3c2Oc2ccccc2-4)C1	1.82 µM	0.87 µM	2.33 µM	4.34 µM	2.4 µM	88.9%	90.2%	89.1%	89.4%
O=C(O)c1cn2c3c(c(F)c(F)cc3c1=O)Oc1ccccc1-2	> 50 µM	6.3 µM	> 50 µM	> 50 µM	> 50 µM	53.5%	96.6%	0.5%	82.4%
COc1cccc2c1C(=O)c1c(O)c3c(c(O)c1C2=O)C[C@@](O)(C(=O)CO)C[C@@H]3O[C@H]1C[C@H](N)[C@H](O)[C@H](C)O1 [DOXORUBICIN]	1.57 µM	1.1 µM	3.09 µM	1.39 µM	0.72 µM	–	–	–	–
N[C@H]1CCN(c2c(F)cc3c(=O)c(C(=O)O)cn4c3c2Oc2nc(O)ncc2-4)C1	> 50 µM	> 50 µM	> 50 µM	> 50 µM	> 50 µM	32.4%	0%	0%	28.8%
N[C@H]1CCN(c2c(F)cc3c(=O)c(C(=O)O)cn4c3c2Oc2ccc([N+](=O)[O-])cc2-4)C1	13.8 µM	7.45 µM	17.7 µM	19.8 µM	9.93 µM	65.7%	95.3%	26%	91.6%
N[C@H]1CCN(c2c(F)cc3c(=O)c(C(=O)O)cn4c3c2Sc2ccccc2-4)C1	19.3 µM	2.41 µM	5.08 µM	19.2 µM	11.5 µM	45.1%	97.2%	57%	91.7%
N[C@H]1CCN(c2c(F)cc3c(=O)c(C(=O)O)cn4c3c2Oc2ccc(Cl)cc2-4)C1	17.6 µM	2.56 µM	2.01 µM	19.3 µM	1.63 µM	87.9%	86.1%	89%	88.6%
COc1cc([C@@H]2c3cc4c(cc3[C@@H](O[C@@H]3O[C@@H]5CO[C@@H](C)O[C@H]5[C@H](O)[C@H]3O)[C@H]3COC(=O)[C@H]23)OCO4)cc(OC)c1O [ETOPOSIDE]	29.8 µM	15.1 µM	18.2 µM	16.2 µM	1.44 µM	–	–	0.7%	40.9%
N[C@H]1CCN(c2c(F)cc3c(=O)c(C(=O)O)cn4c3c2Oc2cc(S(=O)(=O)O)c3ccccc3c2-4)C1	> 50 µM	> 50 µM	> 50 µM	> 50 µM	> 50 µM	39.1%	25%	1.9%	24.7%
